Experimental data from different studies.
Read-out: metabolic stability

Cc1cccnc1C(=O)Nc1ccc(N2C(=O)c3cccc(Cl)c3C2=O)c(Cl)c1
scaled CLint (rat, liver microsomes; 1 µM, pH 7.4): 95.9 mL/min/kg

c1ccc(-c2nc3n(c2-c2ccncc2)CCC3)nc1
hepatocyte CLint (rat, hepatocytes): 4.8 µL/min/10⁶ cells

CC(C)N1Cc2cc(C(F)(F)F)ncc2C2=CN=C(NCc3c(F)ccc4c3CCO4)N3C=NC(C1=O)C23 (stereo not drawn)
scaled CLint (rat, liver microsomes; 100 µM, 30 min): 18.9 mL/min/kg

COc1ccc(-c2nc3ccc(OC)cn3c2N(C)c2ccc(F)cc2)nc1
hepatocyte CLint (rat, hepatocytes): > 300 µL/min/10⁶ cells

CS(=O)(=O)c1ccc(-c2cnc(N)c(-c3ccc(C(F)(F)F)nc3)c2)cc1
microsomal CLint (male rat, liver microsomes; 1 µM): < 11.6 µL/min/mg

COc1ccc(-c2nc3ccccn3c2N(C)c2ccc(F)cc2)nc1
hepatocyte CLint (rat, hepatocytes): > 300 µL/min/10⁶ cells

O=C(Nc1ccc(N2C(=O)c3cccc(Cl)c3C2=O)c(Cl)c1)c1ncccc1Cl
scaled CLint (rat, liver microsomes; 1 µM, pH 7.4): 39.9 mL/min/kg

CCOc1c(O)cc(Br)c2c1CN1CCc3cc(OCC(F)F)c(O)cc3[C@@H]1C2
scaled CLint (rat, liver S9; 2 µM, pH 7.4): 902 mL/min/kg

CC(=O)c1cccc(OCc2cc(C(=O)N(C)[C@@H](C)c3ccccn3)no2)c1
scaled CLint (rat, liver microsomes): 770 mL/min/kg

C[C@H](C(=O)NC1Cc2ccccc2C1)c1ccc(F)cc1
microsomal CLint (rat, liver microsomes; 1 µM): > 200 µL/min/mg

COc1ccc(-c2nc3ccc(OC)cn3c2Nc2ccc(F)cc2)nc1
hepatocyte CLint (rat, hepatocytes): 76 µL/min/10⁶ cells

C[C@H](C(=O)NC1Cc2ccccc2C1)c1ccccc1
microsomal CLint (rat, liver microsomes; 1 µM): > 200 µL/min/mg

CC(F)(F)CN1Cc2cc(C(F)(F)F)ncc2C2=CN=C(NCc3c(F)ccc4c3CCO4)N3C=NC(C1=O)C23 (stereo not drawn)
scaled CLint (rat, liver microsomes; 100 µM, 30 min): 16.6 mL/min/kg

O=c1ccc2ccc(O)cc2o1
scaled CLint (rat, liver S9; 2 µM, pH 7.4): 787 mL/min/kg

O=c1[nH]c(=S)n(Cc2ccc(Cl)cc2CNCC(F)(F)F)c2cc[nH]c12
hepatocyte CLint (rat, hepatocytes): 30 µL/min/10⁶ cells
